According to ChEMBL document CHEMBL4732057, “Design, synthesis and biological evaluation of second-generation benzoylpiperidine derivatives as reversible monoacylglycerol lipase (MAGL) inhibitors” (Eur J Med Chem, 2021):
Active and inactive are the calls of the source. The calls are words filed in the database; no cut-off is given here.

Experiments:
[1] = molecular target: T1, Monoglyceride lipase (Homo sapiens) (UniProt Q99685); assay: Reversible inhibition of human recombinant MAGL using 4-nitrophenylacetate as substrate at 2 uM preincubated with enzyme for 60 mins followed by 40X dilution and 15 mins later incubated with substrate by microplate reader assay; conditions: time 75.0 min
T1 sequence (whole entry): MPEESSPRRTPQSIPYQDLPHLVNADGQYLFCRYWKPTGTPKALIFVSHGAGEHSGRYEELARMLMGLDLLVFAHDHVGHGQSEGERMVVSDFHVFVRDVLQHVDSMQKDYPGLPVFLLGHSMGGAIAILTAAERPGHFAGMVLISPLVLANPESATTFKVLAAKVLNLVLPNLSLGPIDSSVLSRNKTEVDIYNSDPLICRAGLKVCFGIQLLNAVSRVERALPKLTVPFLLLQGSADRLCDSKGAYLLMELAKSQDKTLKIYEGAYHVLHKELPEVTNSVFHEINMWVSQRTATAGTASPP
Outline: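 MAGL (880 ng) incubated 60 min at room temperature with compound at 2 µM in Tris pH 7.2, then diluted 40-fold in buffer. After 15 min, 4-NPA 500 µM stock added and activity read as in the main assay. Compared with 2000 nM and 50 nM undiluted; triplicates of two experiments.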

[2] = molecular target: T2, Monoglyceride lipase (Homo sapiens, UniProt Q99685); assay: Inhibition of MAGL in human U937 cells assessed as reduction in [3H]glycerol formation using [1,2,3-3H]2-OG as substrate incubated for 15 mins by liquid scintillation spectroscopy; assay type: cell-based, U-937
T2 sequence (Q99685 whole entry): T1 sequence (whole entry)
Outline: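 Intact U937 cells (1.0 × 10^6) in Tris-HCl 10 mM, EDTA 1 mM, 0.1% BSA, pH 8, given compound at 37 °C. Then 15 min at 37 °C with shaking. MAGL: 10 µM 2-OG plus 0.5 nM [3H]2-OG. FAAH: 1 µM AEA plus 2 nM [3H]AEA. Aqueous-phase tritium counted; three experiments in triplicate.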

| Compound | inhibition [1] | IC50 [2] [nM] |
| --- | --- | --- |
| O=C(c1ccc(Sc2ccccc2)cc1)C1CCN(C(=O)c2cc(O)c(F)cc2F)CC1 | Active | 568 |
| O=C(c1ccc(Cc2ccccc2)cc1)C1CCN(C(=O)c2cc(O)c(F)cc2F)CC1 | Active | 1230 |
| O=C(c1ccc(Cc2ccccc2)cc1)C1CCN(C(=O)c2cc(O)ccc2F)CC1 | Active | 844 |
| O=C(c1ccc(Sc2ccccc2)cc1)C1CCN(C(=O)c2cc(O)ccc2F)CC1 | Active | 868 |
